Converted amounts (≈) assume the structure as drawn.
What was measured:
J774.A1 = test: Cytotoxicity against J774A.1 cells assessed as reduction in cell viability at 31.3 microg/ml; format: toxicity, cell-based; conditions: mouse, dose 31.3 µg/ml
How it was run: (§1)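 Cells in DMEM with 10% FBS and 1% Pen/Strep, seeded at 10,000 cells/well and held overnight at 37 °C, 5% CO2. Compounds added at final 31.3-0.12 µg/mL (0.05% DMSO vehicle) for 24 h. Resazurin then added for 6 h; fluorescence read at ex 560/em 590. Triton X-100 1% as positive control; values normalized to vehicle. Run in quadruplicate.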

HEK293 = test: Cytotoxicity against human HEK-293 cells assessed as reduction in cell viability at 31.3 microg/ml; format: toxicity, cell-based; conditions: dose 31.3 µg/ml; how it was run: as §1
Candida albicans [1] = test: Antifungal activity against itraconazole/fluconazole susceptible Candida albicans ATCC MYA-2876 assessed as fungal growth inhibition by double dilution method; format: functional
How it was run: (§2)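 Broth microdilution after CLSI M27-A3/M38-A2 with minor modifications. A single colony was grown overnight in YPD at 35 °C with shaking at 200 rpm. Cells were mixed 1:1 with compound (final 0.06-31.3 µg/mL, from DMSO stocks) and incubated 48 h at 35 °C.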

[Candida] auris [2] = Antifungal activity against Candida auris AR Bank # 383 assessed as fungal growth inhibition by double dilution method; format: functional; conditions: Candidozyma auris
How it was run: (§3)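 Broth microdilution after CLSI M27-A3/M38-A2 with minor changes. Single colony grown overnight in YPD at 35 °C, 200 rpm. Compound final range 0.06-31.3 µg/mL; incubated 48 h at 35 °C.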

[Candida] auris [3] = Antifungal activity against Candida auris AR Bank # 386 assessed as fungal growth inhibition by double dilution method; format: functional; conditions: Candidozyma auris; how it was run: as §3
Candida albicans [4] = test: Antifungal activity against Candida albicans ATCC 10231 assessed as fungal growth inhibition by double dilution method; format: functional; how it was run: as §3
Saccharomyces cerevisiae [5] = test: Antifungal activity against Saccharomyces cerevisiae AR Bank # 400 assessed as fungal growth inhibition by double dilution method; format: functional; how it was run: as §3
Candida albicans [6] = test: Antifungal activity against Candida albicans ATCC 64124 assessed as fungal growth inhibition by double dilution method; format: functional; how it was run: as §2
[Candida] auris [7] = Antifungal activity against Candida auris AR Bank # 387 assessed as fungal growth inhibition by double dilution method; format: functional; conditions: Candidozyma auris; how it was run: as §3
Clavispora lusitaniae = test: Antifungal activity against Clavispora lusitaniae AR Bank # 398 assessed as fungal growth inhibition by double dilution method; format: functional; how it was run: as §3
Aspergillus fumigatus [8] = test: Antifungal activity against Aspergillus fumigatus NRRL 6113 assessed as fungal growth inhibition by double dilution method; format: functional
Candida duobushaemulonii [9] = test: Antifungal activity against Candida duobushaemulonii AR Bank # 394 assessed as fungal growth inhibition by double dilution method; format: functional; conditions: Candidozyma duobushaemuli; how it was run: as §3
[Candida] auris [10] = Antifungal activity against Candida auris AR Bank # 390 assessed as fungal growth inhibition by double dilution method; format: functional; conditions: Candidozyma auris; how it was run: as §3
[Candida] haemuloni [11] = Antifungal activity against Candida haemulonii AR Bank # 393 assessed as fungal growth inhibition by double dilution method; format: functional; conditions: Candidozyma haemuli; how it was run: as §3
Candida duobushaemulonii [12] = test: Antifungal activity against Candida duobushaemulonii AR Bank # 391 assessed as fungal growth inhibition by double dilution method; format: functional; conditions: Candidozyma duobushaemuli; how it was run: as §3
Saccharomyces cerevisiae [13] = test: Antifungal activity against Saccharomyces cerevisiae AR Bank # 399 assessed as fungal growth inhibition by double dilution method; format: functional; how it was run: as §3
[Candida] haemuloni [14] = Antifungal activity against Candida haemulonii AR Bank # 395 assessed as fungal growth inhibition by double dilution method; format: functional; conditions: Candidozyma haemuli; how it was run: as §3
[Candida] auris [15] = Antifungal activity against Candida auris AR Bank # 381 assessed as fungal growth inhibition by double dilution method; format: functional; conditions: Candidozyma auris; how it was run: as §3
[Candida] auris [16] = Antifungal activity against Candida auris AR Bank # 388 assessed as fungal growth inhibition by double dilution method; format: functional; conditions: Candidozyma auris; how it was run: as §3
Aspergillus fumigatus [17] = test: Antifungal activity against Aspergillus fumigatus NRRL 163 assessed as fungal growth inhibition by double dilution method; format: functional
Nakaseomyces glabratus [18] = test: Antifungal activity against Candida glabrata ATCC 22019 assessed as fungal growth inhibition by double dilution method; format: functional; how it was run: as §3
[Candida] auris [19] = Antifungal activity against Candida auris AR Bank # 385 assessed as fungal growth inhibition by double dilution method; format: functional; conditions: Candidozyma auris; how it was run: as §3
Aspergillus terreus = test: Antifungal activity against Aspergillus terreus ATCC MYA-3633 assessed as fungal growth inhibition by double dilution method; format: functional
[Candida] auris [20] = Antifungal activity against Candida auris AR Bank # 382 assessed as fungal growth inhibition by double dilution method; format: functional; conditions: Candidozyma auris; how it was run: as §3
Cryptococcus neoformans = test: Antifungal activity against Cryptococcus neoformans ATCC MYA-895 assessed as fungal growth inhibition by double dilution method; format: functional; how it was run: as §3
Kodamaea ohmeri = test: Antifungal activity against Kodamaea ohmeri AR Bank # 396 assessed as fungal growth inhibition by double dilution method; format: functional; how it was run: as §3
Candida albicans [21] = test: Antifungal activity against itraconazole/fluconazole resistant Candida albicans ATCC 90819 assessed as fungal growth inhibition by double dilution method; format: functional; how it was run: as §2
Candida albicans [22] = test: Antifungal activity against itraconazole/fluconazole resistant Candida albicans ATCC MYA-1003 assessed as fungal growth inhibition by double dilution method; format: functional; how it was run: as §2
Aspergillus fumigatus [23] = test: Antifungal activity against Aspergillus fumigatus NRRL 5109 assessed as fungal growth inhibition by double dilution method; format: functional
Aspergillus nidulans = test: Antifungal activity against Aspergillus nidulans ATCC 38163 assessed as fungal growth inhibition by double dilution method; format: functional
[Candida] auris [24] = Antifungal activity against Candida auris AR Bank # 389 assessed as fungal growth inhibition by double dilution method; format: functional; conditions: Candidozyma auris; how it was run: as §3
Pichia kudriavzevii [25] = test: Antifungal activity against Pichia kudriavzevii AR Bank # 397 assessed as fungal growth inhibition by double dilution method; format: functional; how it was run: as §3
Candida duobushaemulonii [26] = test: Antifungal activity against Candida duobushaemulonii AR Bank # 392 assessed as fungal growth inhibition by double dilution method; format: functional; conditions: Candidozyma duobushaemuli; how it was run: as §3
Aspergillus flavus = test: Antifungal activity against Aspergillus flavus ATCC MYA-3631 assessed as fungal growth inhibition by double dilution method; format: functional
Pichia kudriavzevii [27] = test: Antifungal activity against Pichia kudriavzevii ATCC 6258 assessed as fungal growth inhibition by double dilution method; format: functional; how it was run: as §3
Candida albicans [28] = test: Antifungal activity against itraconazole/fluconazole resistant Candida albicans ATCC MYA-1237 assessed as fungal growth inhibition by double dilution method; format: functional; how it was run: as §2
Candida albicans [29] = test: Antifungal activity against itraconazole/fluconazole susceptible Candida albicans ATCC MYA-2310 assessed as fungal growth inhibition by double dilution method; format: functional; how it was run: as §2
[Candida] auris [30] = Antifungal activity against Candida auris AR Bank # 0384 assessed as fungal growth inhibition by double dilution method; format: functional; conditions: Candidozyma auris; how it was run: as §3
[Candida] auris [31] = Antifungal activity against Candida auris AR Bank # 0390 assessed as fungal growth inhibition by double dilution method; format: functional; conditions: Candidozyma auris; how it was run: as §3
Nakaseomyces glabratus [32] = test: Antifungal activity against Candida glabrata ATCC 2001 assessed as fungal growth inhibition by double dilution method; format: functional; how it was run: as §3
[Candida] auris [33] = Antifungal activity against Candida auris AR Bank # 384 assessed as fungal growth inhibition by double dilution method; format: functional; conditions: Candidozyma auris; how it was run: as §3

C[C@@H](c1ncncc1F)[C@](O)(Cn1cncn1)c1ccc(F)cc1F [VORICONAZOLE]
Activity (J774.A1): Non-Toxic
Activity (HEK293): Non-Toxic

C[C@@H]1[C@H](O)[C@@H](C)/C=C/C=C/C=C/C=C/C=C/C=C/C=C/[C@H](O[C@@H]2O[C@H](C)[C@@H](O)[C@H](N)[C@@H]2O)C[C@@H]2O[C@](O)(C[C@@H](O)C[C@@H](O)[C@H](O)CC[C@@H](O)C[C@@H](O)CC(=O)O[C@H]1C)C[C@H](O)[C@H]2C(=O)O [AMPHOTERICIN B]
MIC (Candida albicans [1]): 1.95 µg/mL (≈ 2.11 µM)
MIC ([Candida] auris [2]): 1.95 µg/mL (≈ 2.11 µM)
MIC ([Candida] auris [3]): 0.98 µg/mL (≈ 1.06 µM)
MIC (Candida albicans [4]): 1.95 µg/mL (≈ 2.11 µM)
MIC (Saccharomyces cerevisiae [5]): 1.95 µg/mL (≈ 2.11 µM)
MIC (Candida albicans [6]): 1.95 µg/mL (≈ 2.11 µM)
MIC ([Candida] auris [7]): 0.98 µg/mL (≈ 1.06 µM)
MIC (Clavispora lusitaniae): 3.9 µg/mL (≈ 4.22 µM)
MIC (Aspergillus fumigatus [8]): 1.95 µg/mL (≈ 2.11 µM)
MIC (Candida duobushaemulonii [9]): 0.98 µg/mL (≈ 1.06 µM)
MIC ([Candida] auris [10]): 1.95 µg/mL (≈ 2.11 µM)
MIC ([Candida] haemuloni [11]): 15.6 µg/mL (≈ 16.9 µM)
MIC (Candida duobushaemulonii [12]): 7.8 µg/mL (≈ 8.44 µM)
MIC (Saccharomyces cerevisiae [13]): 15.6 µg/mL (≈ 16.9 µM)
MIC ([Candida] haemuloni [14]): 3.9 µg/mL (≈ 4.22 µM)
MIC ([Candida] auris [15]): 0.98 µg/mL (≈ 1.06 µM)
MIC ([Candida] auris [16]): 1.95 µg/mL (≈ 2.11 µM)
MIC (Aspergillus fumigatus [17]): 0.98 µg/mL (≈ 1.06 µM)
MIC (Nakaseomyces glabratus [18]): 0.98 µg/mL (≈ 1.06 µM)
MIC ([Candida] auris [19]): 1.95 µg/mL (≈ 2.11 µM)
MIC (Aspergillus terreus): 3.9 µg/mL (≈ 4.22 µM)
Activity (J774.A1): Non-Toxic
MIC ([Candida] auris [20]): 0.98 µg/mL (≈ 1.06 µM)
MIC (Cryptococcus neoformans): 7.8 µg/mL (≈ 8.44 µM)
MIC (Kodamaea ohmeri): 1.95 µg/mL (≈ 2.11 µM)
MIC (Candida albicans [21]): 0.98 µg/mL (≈ 1.06 µM)
MIC (Candida albicans [22]): 0.98 µg/mL (≈ 1.06 µM)
Activity (HEK293): Non-Toxic
MIC (Aspergillus fumigatus [23]): 0.98 µg/mL (≈ 1.06 µM)
MIC (Aspergillus nidulans): 15.6 µg/mL (≈ 16.9 µM)
MIC ([Candida] auris [24]): 1.95 µg/mL (≈ 2.11 µM)
MIC (Pichia kudriavzevii [25]): 0.49 µg/mL (≈ 0.53 µM)
MIC (Candida duobushaemulonii [26]): 7.8 µg/mL (≈ 8.44 µM)
MIC (Aspergillus flavus): 31.3 µg/mL (≈ 33.9 µM)
MIC (Pichia kudriavzevii [27]): 0.98 µg/mL (≈ 1.06 µM)
MIC (Candida albicans [28]): 1.95 µg/mL (≈ 2.11 µM)
MIC (Candida albicans [29]): 0.98 µg/mL (≈ 1.06 µM)
MIC ([Candida] auris [30]): 1.95 µg/mL (≈ 2.11 µM)
MIC ([Candida] auris [31]): 1.95 µg/mL (≈ 2.11 µM)
MIC (Nakaseomyces glabratus [32]): 0.98 µg/mL (≈ 1.06 µM)
MIC ([Candida] auris [33]): 1.95 µg/mL (≈ 2.11 µM)
